Measurements taken from ChEMBL document CHEMBL1124725, “Inhibition of steroid 5 alpha-reductase by unsaturated 3-carboxysteroids” (J Med Chem, 1990).

Assays:
[1] = molecular target: T1, Steroid 5-alpha-reductase (Rattus norvegicus, UniProt P24008+P31214); assay: In vitro inhibition of Steroid 5-alpha-reductase in rat ventral prostates.; format: tissue-based, Prostate gland
T1 sequence (P24008 whole entry): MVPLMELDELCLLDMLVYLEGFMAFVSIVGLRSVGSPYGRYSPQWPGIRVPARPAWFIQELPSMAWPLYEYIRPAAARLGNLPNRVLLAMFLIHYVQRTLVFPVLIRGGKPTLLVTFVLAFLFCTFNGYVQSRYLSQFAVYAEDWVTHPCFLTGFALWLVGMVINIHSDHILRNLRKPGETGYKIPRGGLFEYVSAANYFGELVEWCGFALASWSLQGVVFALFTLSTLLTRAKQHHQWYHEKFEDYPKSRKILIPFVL
T1 sequence (P31214 whole entry): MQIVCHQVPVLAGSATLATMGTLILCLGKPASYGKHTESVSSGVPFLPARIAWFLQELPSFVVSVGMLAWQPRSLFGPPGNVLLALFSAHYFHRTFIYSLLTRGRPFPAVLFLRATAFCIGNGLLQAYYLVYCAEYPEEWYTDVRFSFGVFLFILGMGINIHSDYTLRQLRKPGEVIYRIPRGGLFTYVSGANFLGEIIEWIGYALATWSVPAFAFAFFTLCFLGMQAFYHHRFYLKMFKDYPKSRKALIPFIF
Summary of the method: (§1)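 Rat ventral prostate microsomes were incubated with [14C]T (1.2 μM) and test compound (0–10 μM), both dried from ethanol. Buffer was 20 mM sodium phosphate, pH 6.6, with 400 μM NADPH, at 37 °C for 20–30 min, keeping T consumption ≤20%. After ethyl acetate quench, DHT plus […] formation was measured. Apparent Ki came from Dixon analysis, or IC50 for hyperbolic inhibition; ranges reflect different enzyme preparations.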

[2] = molecular target: T2, 3-oxo-5-alpha-steroid 4-dehydrogenase 2 (Homo sapiens, UniProt P31213); assay: In vitro inhibition of Steroid 5-alpha-reductase in human prostatic tissue.; settings: read-out: Ki app
T2 sequence (P31213 whole entry): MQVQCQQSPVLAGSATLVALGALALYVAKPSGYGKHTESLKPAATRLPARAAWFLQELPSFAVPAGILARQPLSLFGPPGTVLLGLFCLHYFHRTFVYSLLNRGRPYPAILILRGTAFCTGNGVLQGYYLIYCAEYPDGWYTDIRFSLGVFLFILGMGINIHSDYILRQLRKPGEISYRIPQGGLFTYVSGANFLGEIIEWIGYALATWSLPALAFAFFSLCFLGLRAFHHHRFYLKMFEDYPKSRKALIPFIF
Summary of the method: (§2)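 Microsomes from surgically derived benign hyperplastic human prostate. Incubation was in 50 mM sodium citrate, pH 5.0, with 400 μM NADPH at 37 °C for 20–30 min, with ≤20% of T consumed. The reaction was quenched with ethyl acetate, and the read-out was total 5α-reduced products (DHT + ADIOL). Ki,app came from Dixon plots, or IC50 if nonlinear; ranges span microsome preparations.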

[3] = molecular target: T2, 3-oxo-5-alpha-steroid 4-dehydrogenase 2; assay: In vitro inhibitory activity against Steroid 5-alpha-reductase was determined in human prostatic tissue expressed as apparent inhibition constant; Range is 7-12; settings: read-out: Ki app
Summary of the method: as §2, with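 “prostate. [14C]T (1.2 μM) and inhibitor (0–10 μM) were dried down from ethanol.” for “prostate.”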

[4] = molecular target: T2, 3-oxo-5-alpha-steroid 4-dehydrogenase 2; assay: In vitro inhibitory activity against Steroid 5-alpha-reductase was determined in human prostatic tissue expressed as apparent inhibition constant; Range is 7-18; settings: read-out: Ki app
[5] = molecular target: T1, Steroid 5-alpha-reductase; assay: In vitro inhibitory activity against Steroid 5-alpha-reductase was determined in rat ventral prostates expressed as apparent inhibition constant; Range is 35-50; format: tissue-based, Prostate gland; summary of the method: as §1
[6] = molecular target: T2, 3-oxo-5-alpha-steroid 4-dehydrogenase 2; assay: In vitro inhibitory activity against Steroid 5-alpha-reductase was determined in human prostatic tissue expressed as apparent inhibition constant; Range is 700-900
[7] = molecular target: T1, Steroid 5-alpha-reductase; assay: In vitro inhibitory activity against 5-alpha reductase was determined in rat ventral prostates expressed as apparent inhibition constant; format: tissue-based, Prostate gland; summary of the method: as §1
[8] = molecular target: T2, 3-oxo-5-alpha-steroid 4-dehydrogenase 2; assay: In vitro inhibitory activity against 5-alpha reductase was determined in human prostatic tissue expressed as apparent inhibition constant; settings: read-out: Ki app
Summary of the method: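 Microsomes from surgically obtained benign hyperplastic human prostate; 50 mM sodium citrate, pH 5.0, 37 °C, 20–30 min. Substrate [14C]testosterone 1.2 μM, NADPH 400 μM final, inhibitor 0–10 μM. Read-out is conversion to total 5α-reduced metabolites (DHT plus 5α-androstanediol), keeping T consumption ≤20%. Ki,app from Dixon analysis for linear inhibitors; ranges given across microsome preparations.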

[9] = molecular target: T1, Steroid 5-alpha-reductase; assay: In vitro inhibitory activity against Steroid 5-alpha-reductase was determined in rat ventral prostates expressed as apparent inhibition constant; Range is 20-30; format: tissue-based, Prostate gland; summary of the method: as §1

## CC(C)N(C(=O)[C@H]1CCC2C3CCC4=C[C@@H](C(=O)O)CC[C@]4(C)C3CC[C@@]21C)C(C)C (stereo partly drawn)
[1]
  Ki app: 2000 nM
[2]
  Ki: 200 nM

## CC(C)N(C(=O)[C@H]1CCC2C3CCC4=C[C@H](C(=O)O)CC[C@]4(C)C3CC[C@@]21C)C(C)C (stereo partly drawn)
[1]
  Ki app: > 10000 nM
[2]
  Ki: 570 nM

## C[C@]12CCC(C(=O)O)=CC1=CCC1C2CC[C@@]2(C)C1CC[C@@H]2C#N (stereo partly drawn)
[1]
  Ki app: 140 nM
[2]
  Ki: 790 nM

## CC(C)N(C(=O)[C@H]1CCC2C3CC[C@H]4C=C(C(=O)O)C=C[C@]4(C)C3CC[C@@]21C)C(C)C (stereo partly drawn)
[1]
  Ki app: 65 nM
[2]
  Ki: 62 nM

## CC(C)N(C(=O)[C@H]1CCC2C3CCC4=CC(C(=O)O)=CC[C@]4(C)C3CC[C@@]21C)C(C)C (stereo partly drawn)
[1]
  Ki app: 120 nM
[2]
  Ki: 52 nM

## CC(C)N(C(=O)[C@H]1CCC2C3CCC4=C[C@@](O)(C(=O)O)CC[C@]4(C)C3CC[C@@]21C)C(C)C (stereo partly drawn)
[1]
  Ki app: > 10000 nM
[2]
  Ki: 320 nM

## CC(C)N(C(=O)[C@H]1CCC2C3CC(F)=C4C=C(C(=O)O)CC[C@]4(C)C3CC[C@@]21C)C(C)C (stereo partly drawn)
[1]
  Ki app: 33 nM
[2]
  Ki: 32 nM

## CC(C)N(C(=O)[C@H]1CCC2C3CC[C@H]4CC(C(=O)O)=CC[C@]4(C)C3CC[C@@]21C)C(C)C (stereo partly drawn)
[1]
  Ki app: 110 nM
[2]
  Ki: 85 nM

## CC(CO)[C@@H]1CCC2C3CCC4C=C(C(=O)O)CC[C@]4(C)C3CC[C@@]21C (stereo partly drawn)
[1]
  Ki app: 155 nM
[2]
  Ki: 5000 nM

## CC(C)N(C(=O)[C@H]1CCC2C3CCC4=C[C@](O)(C(=O)O)CC[C@]4(C)C3CC[C@@]21C)C(C)C (stereo partly drawn)
[1]
  Ki app: > 10000 nM
[2]
  Ki: 220 nM

## CC(C)(C)NC(=O)[C@H]1CC[C@H]2[C@@H]3CC[C@H]4C=C(C(=O)O)CC[C@]4(C)[C@H]3CC[C@]12C
[1]
  Ki app: 11 nM
[2]
  Ki: 110 nM

## CC(C)N(C(=O)[C@H]1CC[C@H]2[C@@H]3CC[C@H]4C(F)=C(C(=O)O)CC[C@]4(C)[C@H]3CC[C@]12C)C(C)C
[1]
  Ki app: 35 nM

## CC(C)N(C(=O)[C@H]1CCC2C3C=CC4=CC(C(=O)O)=CC[C@]4(C)C3CC[C@@]21C)C(C)C (stereo partly drawn)
[3]
  Ki: 7 nM
[1]
  Ki app: 300 nM

## CC(C)N(C(=O)[C@H]1CCC2C3CC=C4C=C(C(=O)O)CC[C@]4(C)C3CC[C@@]21C)C(C)C (stereo partly drawn)
[4]
  Ki: 7 nM
[5]
  Ki app: 35 nM

## CC(C)N(C(=O)[C@H]1CC[C@H]2[C@@H]3CC[C@H]4CC(C(=O)O)CC[C@]4(C)[C@H]3CC[C@]12C)C(C)C (stereo partly drawn)
[1]
  Ki app: 340 nM
[2]
  Ki: 2200 nM

## CC(C)N(C(=O)[C@H]1CCC2C3CCC4=C(CCC(C(=O)O)=C4)C3CC[C@@]21C)C(C)C (stereo partly drawn)
[1]
  Ki app: 290 nM

## CC(C)N(C(=O)[C@H]1CCC2C3CC=C4C=C(C(=O)O)CC[C@@H]4C3CC[C@@]21C)C(C)C (stereo partly drawn)
[1]
  Ki app: 140 nM

## CC1=C2C=C(C(=O)O)CC[C@]2(C)C2CC[C@@]3(C)C(CC[C@@H]3C(=O)N(C(C)C)C(C)C)C2C1 (stereo partly drawn)
[1]
  Ki app: 200 nM

## CC1=C(C(=O)O)CC[C@@]2(C)C1=CCC1C2CC[C@@]2(C)C1CC[C@@H]2C(=O)N(C(C)C)C(C)C (stereo partly drawn)
[1]
  Ki app: 70 nM
[2]
  Ki: 35 nM

## CC(C)N(C(=O)[C@H]1CCC2C3CC=C4C=C(C(=O)O)CC[C@]4(C)C3C=C[C@@]21C)C(C)C (stereo partly drawn)
[1]
  Ki app: 47 nM
[2]
  Ki: 7 nM

## CC(C)N(C(=O)[C@H]1CCC2C3CC=C4C=C(C(=O)O)C=C[C@]4(C)C3CC[C@@]21C)C(C)C (stereo partly drawn)
[1]
  Ki app: 600 nM
[2]
  Ki: 60 nM

## CC(C)N(C(=O)[C@H]1CCC2C3CC(C(F)(F)F)=C4C=C(C(=O)O)CC[C@]4(C)C3CC[C@@]21C)C(C)C (stereo partly drawn)
[1]
  Ki app: 1000 nM
[6]
  IC50: 700 nM

## CC(C)N(C(=O)[C@H]1CCC2C3CC[C@H]4C=C(C(=O)O)CC[C@]4(C)C3CC[C@@]21C)C(C)C (stereo partly drawn)
[7]
  Ki app: 70 nM
[8]
  Ki: 30 nM

## CC(C)(C)NC(=O)[C@H]1CC[C@H]2[C@@H]3CC=C4C=C(C(=O)O)CC[C@]4(C)[C@H]3CC[C@]12C [EPRISTERIDE]
[9]
  Ki app: 20 nM
